Calls of active or inactive are those of the source. The rule behind the calls is not given here.
Legend:
[1] = target: Metabotropic glutamate receptor 5 (Homo sapiens) (UniProt P41594); assay: Displacement of [3H]-quisqualic acid from mGlu5 receptor
In short: (§1)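 Membranes were incubated with 27 nM [3H]-quisqualic acid for 2 h at 22 C in 50 mM Tris-HCl pH 7.4 with 10 mM MgCl2. Nonspecific binding was taken with 10 μM quisqualic acid. Bound ligand was filtered and counted.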

[2] = target: Histamine H3 receptor (Homo sapiens) (UniProt Q9Y5N1); assay: Displacement of [3H]-RAMH from histamine H3 receptor
Chain of Histamine H3 receptor (Homo sapiens) (Q9Y5N1 whole entry): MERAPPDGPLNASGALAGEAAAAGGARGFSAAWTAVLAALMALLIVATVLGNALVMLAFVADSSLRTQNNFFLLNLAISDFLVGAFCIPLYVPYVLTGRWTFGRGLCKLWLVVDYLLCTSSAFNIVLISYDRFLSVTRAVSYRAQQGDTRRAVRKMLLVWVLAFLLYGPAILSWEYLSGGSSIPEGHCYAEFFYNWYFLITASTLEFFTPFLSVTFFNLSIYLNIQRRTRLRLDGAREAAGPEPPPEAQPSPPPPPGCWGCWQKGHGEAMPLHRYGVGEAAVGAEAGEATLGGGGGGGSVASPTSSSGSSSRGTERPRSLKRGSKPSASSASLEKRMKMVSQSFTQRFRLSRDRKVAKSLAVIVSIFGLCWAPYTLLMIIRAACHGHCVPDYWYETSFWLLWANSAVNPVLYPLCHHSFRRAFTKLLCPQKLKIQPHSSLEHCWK
In short: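 Membranes were incubated with 2.5 nM [3H]-RAMH for 2 h at 22 C in 50 mM Tris-HCl pH 7.4 with 10 mM MgCl2. Nonspecific binding was taken with 10 μM RAMH. Bound ligand was filtered and counted.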

[3] = Displacement of [3H]-YM09151-2 from dopamine D2 receptor high binding affinity site in lamb brain striatum membranes at 25 uM; format: cell membranes, Ovis aries, Membrane
In short: (§2)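 Lamb striatal membranes (0.5 mg prot/mL) in 50 mM Tris-HCl pH 7.4 with 10 mM MgCl2 were incubated 2 h at 22 C. Radioligand was 0.9 nM [3H]-SCH23390 (D1) or 0.7 nM [3H]-YM09151-2 (D2). Screens used 25 μM compound; competition used increasing concentrations. Nonspecific binding was taken with 10 μM SCH23390 (D1) or raclopride (D2). Bound ligand was filtered and counted. KD values came from a two-state dimer receptor model fit.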

[4] = target: D(1A) dopamine receptor (Homo sapiens) (UniProt P21728); assay: Agonist activity at human dopamine D1 receptor expressed in CHO cells assessed as decrease of Akt phosphorylation at Ser473; format: functional, cell-based
Chain of D(1A) dopamine receptor (Homo sapiens) (P21728 whole entry): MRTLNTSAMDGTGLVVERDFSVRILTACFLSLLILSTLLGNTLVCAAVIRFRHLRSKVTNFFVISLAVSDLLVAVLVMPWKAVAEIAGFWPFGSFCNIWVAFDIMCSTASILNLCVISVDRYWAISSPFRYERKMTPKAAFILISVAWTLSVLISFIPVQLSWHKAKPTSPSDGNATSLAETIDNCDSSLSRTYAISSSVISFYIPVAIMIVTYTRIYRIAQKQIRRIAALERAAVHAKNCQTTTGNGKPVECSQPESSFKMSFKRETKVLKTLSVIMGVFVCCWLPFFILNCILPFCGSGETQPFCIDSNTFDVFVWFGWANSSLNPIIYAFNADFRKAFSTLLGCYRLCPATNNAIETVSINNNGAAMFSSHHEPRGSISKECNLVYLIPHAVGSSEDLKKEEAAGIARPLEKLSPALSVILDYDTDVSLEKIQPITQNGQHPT
In short: (§3)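 Transiently transfected CHO cells (human D1R for D1 lines, D2R for D2 lines; 2 μg cDNA, PEI) were serum-starved 16 h. They were optionally pretreated 5 min with 5 or 50 μM antagonist (SCH23390 for D1R, raclopride for D2R), then given increasing ligand concentrations for 5 min. Lysates were western-blotted for phospho-ERK1/2 or P-Ser473Akt, normalized to total ERK. Mean ± SEM of four independent experiments.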

[5] = target: D(1A) dopamine receptor (Homo sapiens) (UniProt P21728); assay: Agonist activity at human dopamine D1 receptor expressed in CHO cells assessed as decrease of Akt phosphorylation at Ser473 in presence of SCH23390; format: functional, cell-based; in short: as §3
[6] = target: Metabotropic glutamate receptor 1 (Homo sapiens) (UniProt Q13255); assay: Displacement of [3H]-quisqualic acid from mGlu1 receptor; in short: as §1
Chain of Metabotropic glutamate receptor 1 (Homo sapiens) (Q13255 19-1194 limits assumed): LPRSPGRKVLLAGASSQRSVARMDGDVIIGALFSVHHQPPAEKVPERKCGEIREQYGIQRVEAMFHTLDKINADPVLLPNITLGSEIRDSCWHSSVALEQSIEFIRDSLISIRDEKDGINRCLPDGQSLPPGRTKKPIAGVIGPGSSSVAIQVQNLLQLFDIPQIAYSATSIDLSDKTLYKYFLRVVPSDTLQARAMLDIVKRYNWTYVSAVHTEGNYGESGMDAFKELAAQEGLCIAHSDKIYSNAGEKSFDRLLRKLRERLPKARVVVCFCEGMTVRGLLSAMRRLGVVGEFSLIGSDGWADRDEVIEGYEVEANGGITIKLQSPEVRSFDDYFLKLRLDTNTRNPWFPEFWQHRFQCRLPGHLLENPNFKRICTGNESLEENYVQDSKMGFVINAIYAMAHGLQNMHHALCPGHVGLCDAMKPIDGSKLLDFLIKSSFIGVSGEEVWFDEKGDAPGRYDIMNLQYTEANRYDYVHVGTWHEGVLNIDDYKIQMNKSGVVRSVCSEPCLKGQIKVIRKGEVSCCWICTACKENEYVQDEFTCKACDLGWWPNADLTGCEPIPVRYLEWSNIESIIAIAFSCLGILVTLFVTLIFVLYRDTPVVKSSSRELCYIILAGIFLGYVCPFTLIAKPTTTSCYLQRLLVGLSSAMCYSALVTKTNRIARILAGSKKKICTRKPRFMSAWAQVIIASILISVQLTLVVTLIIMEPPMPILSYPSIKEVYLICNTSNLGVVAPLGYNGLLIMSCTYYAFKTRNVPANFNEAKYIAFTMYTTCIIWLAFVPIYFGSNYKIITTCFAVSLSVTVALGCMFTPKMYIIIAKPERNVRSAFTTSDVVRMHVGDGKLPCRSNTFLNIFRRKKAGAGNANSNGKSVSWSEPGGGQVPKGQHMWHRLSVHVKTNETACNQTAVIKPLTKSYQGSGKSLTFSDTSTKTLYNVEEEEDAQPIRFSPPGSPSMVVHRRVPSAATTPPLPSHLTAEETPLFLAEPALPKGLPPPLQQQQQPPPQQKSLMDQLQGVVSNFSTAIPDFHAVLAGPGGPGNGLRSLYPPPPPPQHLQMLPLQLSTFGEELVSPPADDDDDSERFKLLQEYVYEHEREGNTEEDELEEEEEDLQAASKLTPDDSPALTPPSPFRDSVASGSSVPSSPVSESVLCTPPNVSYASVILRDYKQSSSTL

[7] = target: D(1A) dopamine receptor (Homo sapiens) (UniProt P21728); assay: Agonist activity at human dopamine D1 receptor expressed in CHO cells assessed as increase of ERK1/2 phosphorylation; format: functional, cell-based; in short: as §3
[8] = target: D(2) dopamine receptor (Homo sapiens) (UniProt P14416); assay: Agonist activity at human dopamine D2 receptor expressed in CHO cells assessed as increase of ERK1/2 phosphorylation; format: functional, cell-based; in short: as §3
Chain of D(2) dopamine receptor (Homo sapiens) (P14416 whole entry): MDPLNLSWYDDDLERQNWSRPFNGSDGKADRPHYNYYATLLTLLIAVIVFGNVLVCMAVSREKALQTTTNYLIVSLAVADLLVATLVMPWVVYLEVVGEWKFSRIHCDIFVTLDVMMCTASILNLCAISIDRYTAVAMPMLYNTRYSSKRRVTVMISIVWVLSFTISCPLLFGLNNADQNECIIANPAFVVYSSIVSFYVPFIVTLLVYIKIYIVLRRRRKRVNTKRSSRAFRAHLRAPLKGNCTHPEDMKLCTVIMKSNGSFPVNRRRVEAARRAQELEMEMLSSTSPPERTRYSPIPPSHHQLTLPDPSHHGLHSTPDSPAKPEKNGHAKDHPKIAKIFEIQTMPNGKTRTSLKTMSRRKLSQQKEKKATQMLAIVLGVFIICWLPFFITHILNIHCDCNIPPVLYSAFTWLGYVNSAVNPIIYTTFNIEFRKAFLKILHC

D(3) dopamine receptor [9] = target: T1, D(3) dopamine receptor (Homo sapiens, UniProt P35462); assay: Displacement of [3H]-raclopride from human dopamine D3 receptor high binding affinity site expressed in CHO cells; format: cell-based
T1 sequence (P35462 whole entry): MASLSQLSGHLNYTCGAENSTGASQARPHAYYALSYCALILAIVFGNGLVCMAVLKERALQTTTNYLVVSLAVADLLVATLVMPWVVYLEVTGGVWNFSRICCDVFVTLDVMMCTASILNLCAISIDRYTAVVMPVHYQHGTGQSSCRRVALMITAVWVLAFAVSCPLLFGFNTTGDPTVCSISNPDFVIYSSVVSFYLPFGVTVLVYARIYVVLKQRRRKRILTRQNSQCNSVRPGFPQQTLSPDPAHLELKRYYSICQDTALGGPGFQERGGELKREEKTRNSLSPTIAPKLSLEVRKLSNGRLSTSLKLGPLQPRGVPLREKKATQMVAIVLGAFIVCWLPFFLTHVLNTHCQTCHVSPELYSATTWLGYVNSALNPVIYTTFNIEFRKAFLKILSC
In short: (§4)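 Membranes (0.5 mg prot/mL) from CHO cells transiently transfected with 2 μg human D3R cDNA were incubated with 4 nM [3H]-raclopride and increasing competitor for 2 h at 22 C in Tris-HCl pH 7.4 with 10 mM MgCl2. Nonspecific binding was taken with 10 μM raclopride. High- and low-affinity KD values came from a two-state dimer receptor model fit. Triplicate.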

[10] = target: D(2) dopamine receptor (Homo sapiens) (UniProt P14416); assay: Agonist activity at human dopamine D2 receptor expressed in CHO cells assessed as decrease of Akt phosphorylation at Ser473; format: functional, cell-based; in short: as §3
[11] = target: D(2) dopamine receptor (Homo sapiens) (UniProt P14416); assay: Agonist activity at human dopamine D2 receptor expressed in CHO cells assessed as increase of ERK1/2 phosphorylation in presence of raclopride; format: functional, cell-based; in short: as §3
[12] = target: D(2) dopamine receptor (Homo sapiens) (UniProt P14416); assay: Agonist activity at human dopamine D2 receptor expressed in CHO cells assessed as decrease of Akt phosphorylation at Ser473 in presence of raclopride; format: functional, cell-based; in short: as §3
[13] = Displacement of [3H]-SCH23390 from dopamine D1 receptor low binding affinity site in lamb brain striatum membranes at 25 uM; format: cell membranes, Ovis aries, Membrane; in short: as §2
[14] = Displacement of [3H]-YM09151-2 from dopamine D2 receptor low binding affinity site in lamb brain striatum membranes at 25 uM; format: cell membranes, Ovis aries, Membrane; in short: as §2
[15] = target: Cannabinoid receptor 1 (Homo sapiens) (UniProt P21554); assay: Displacement of [3H]-CP55940 from CB1 receptor
Chain of Cannabinoid receptor 1 (Homo sapiens) (P21554 whole entry): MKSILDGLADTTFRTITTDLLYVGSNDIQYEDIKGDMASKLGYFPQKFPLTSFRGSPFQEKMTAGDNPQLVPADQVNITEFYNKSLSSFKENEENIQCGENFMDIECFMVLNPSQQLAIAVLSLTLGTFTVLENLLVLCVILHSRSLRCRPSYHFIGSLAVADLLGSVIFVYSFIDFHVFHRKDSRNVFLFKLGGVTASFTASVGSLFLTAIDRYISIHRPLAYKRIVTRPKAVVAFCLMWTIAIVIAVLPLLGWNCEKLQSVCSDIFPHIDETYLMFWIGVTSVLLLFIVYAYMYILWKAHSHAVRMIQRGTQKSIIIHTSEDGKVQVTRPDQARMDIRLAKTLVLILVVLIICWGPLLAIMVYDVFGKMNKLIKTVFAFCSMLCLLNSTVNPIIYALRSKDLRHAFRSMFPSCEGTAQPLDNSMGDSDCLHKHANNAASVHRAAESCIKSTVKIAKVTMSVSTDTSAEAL
In short: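 Membranes in siliconated tubes were incubated with 0.5 nM [3H]-CP 55940 for 2 h at 22 C in Tris-HCl pH 7.4 with 10 mM MgCl2 and 1 mg/mL fatty acid-free BSA. BSA was also in the filter presoak and wash. Nonspecific binding was taken with 10 μM CP55940.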

[16] = target: Somatostatin receptor type 5 (Homo sapiens) (UniProt P35346); assay: Displacement of [125I]-Tyr11-somatostatin 14 from SST5 receptor
Chain of Somatostatin receptor type 5 (Homo sapiens) (P35346 whole entry): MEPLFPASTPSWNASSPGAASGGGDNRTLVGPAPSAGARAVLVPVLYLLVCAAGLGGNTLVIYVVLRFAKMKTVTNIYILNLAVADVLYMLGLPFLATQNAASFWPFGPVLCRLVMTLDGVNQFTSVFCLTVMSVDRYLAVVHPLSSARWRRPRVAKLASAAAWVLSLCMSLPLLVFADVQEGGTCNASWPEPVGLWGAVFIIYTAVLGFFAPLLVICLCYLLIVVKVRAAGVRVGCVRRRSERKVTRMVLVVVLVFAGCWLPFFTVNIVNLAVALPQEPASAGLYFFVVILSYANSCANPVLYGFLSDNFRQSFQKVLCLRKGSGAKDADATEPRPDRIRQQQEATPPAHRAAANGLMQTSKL
In short: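 Membranes were incubated with 0.1 nM [125I]-Tyr11-somatostatin 14 for 3 h at 22 C in 50 mM Tris-HCl pH 7.4 with 10 mM MgCl2. Nonspecific binding was taken with 100 nM somatostatin. Bound ligand was separated by filtration and counted.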

[17] = target: D(1A) dopamine receptor (Homo sapiens) (UniProt P21728); assay: Agonist activity at human dopamine D1 receptor expressed in CHO cells assessed as increase of ERK1/2 phosphorylation in presence of SCH23390; format: functional, cell-based; in short: as §3
D(3) dopamine receptor [18] = target: T1, D(3) dopamine receptor; assay: Displacement of [3H]-raclopride from human dopamine D3 receptor low binding affinity site expressed in CHO cells; format: cell-based; in short: as §4
[19] = Displacement of [3H]-SCH23390 from dopamine D1 receptor high binding affinity site in lamb brain striatum membranes at 25 uM; format: cell membranes, Ovis aries, Membrane; in short: as §2

Chain of Metabotropic glutamate receptor 5 (Homo sapiens) (P41594 21-1212 limits assumed): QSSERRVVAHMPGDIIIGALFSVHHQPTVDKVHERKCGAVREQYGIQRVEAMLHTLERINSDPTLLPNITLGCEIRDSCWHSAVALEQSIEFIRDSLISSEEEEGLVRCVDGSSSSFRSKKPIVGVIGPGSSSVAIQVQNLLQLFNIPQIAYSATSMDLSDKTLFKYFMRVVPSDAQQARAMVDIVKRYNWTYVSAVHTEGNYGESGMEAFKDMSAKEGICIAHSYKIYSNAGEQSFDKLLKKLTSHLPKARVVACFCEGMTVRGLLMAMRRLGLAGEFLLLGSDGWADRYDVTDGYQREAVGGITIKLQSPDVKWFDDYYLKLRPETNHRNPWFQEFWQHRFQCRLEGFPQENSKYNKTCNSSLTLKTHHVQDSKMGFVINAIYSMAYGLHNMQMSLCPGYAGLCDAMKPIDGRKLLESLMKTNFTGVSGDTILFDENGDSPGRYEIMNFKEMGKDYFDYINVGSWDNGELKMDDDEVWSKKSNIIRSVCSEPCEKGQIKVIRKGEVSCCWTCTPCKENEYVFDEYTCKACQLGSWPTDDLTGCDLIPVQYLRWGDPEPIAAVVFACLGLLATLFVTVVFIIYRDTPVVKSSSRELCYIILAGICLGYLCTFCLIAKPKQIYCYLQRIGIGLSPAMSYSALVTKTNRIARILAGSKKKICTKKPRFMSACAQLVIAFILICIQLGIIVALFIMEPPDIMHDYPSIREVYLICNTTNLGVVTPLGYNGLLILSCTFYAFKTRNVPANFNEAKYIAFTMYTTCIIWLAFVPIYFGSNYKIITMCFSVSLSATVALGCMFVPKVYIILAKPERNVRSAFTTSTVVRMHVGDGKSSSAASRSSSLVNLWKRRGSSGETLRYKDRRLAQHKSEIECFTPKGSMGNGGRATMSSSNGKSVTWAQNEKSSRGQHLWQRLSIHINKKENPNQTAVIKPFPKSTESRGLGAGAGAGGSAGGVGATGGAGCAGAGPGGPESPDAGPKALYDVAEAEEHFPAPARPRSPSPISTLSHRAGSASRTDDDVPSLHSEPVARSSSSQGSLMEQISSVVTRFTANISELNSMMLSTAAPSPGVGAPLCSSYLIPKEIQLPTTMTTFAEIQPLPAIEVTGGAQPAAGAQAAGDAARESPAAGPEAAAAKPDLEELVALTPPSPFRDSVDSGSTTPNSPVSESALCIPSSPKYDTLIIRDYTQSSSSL

For `CN1C[C@H](C(=O)N[C@@H](Cc2ccc([N+](=O)[O-])cc2)C(=O)N[C@@H](Cc2ccc(F)cc2)C(=O)N2CCCC(C(=O)NCCCCCC(=O)NCCCC[C@H](NC(=O)CCCC[C@H]3SC[C@H]4NC(=O)N[C@H]43)C(N)=O)C2)C=C2c3cccc4[nH]cc(c34)C[C@H]21` (some centres undefined), which Activity [1] is on record?
Its Activity is “inactive”.

And the Activity [2]?
The Activity was “inactive”.

What about the Kd [3] of the same molecule?
The Kd was 17 nM.

And the Activity [4]?
The Activity was “Dose-dependent effect”.

And the Activity [5]?
The Activity was “inactive”.

What about the Activity [6] of the same molecule?
The Activity was “inactive”.

And the Activity [7]?
The Activity was “Dose-dependent effect”.

And the Activity [8]?
Its Activity is “Dose-dependent effect”.

And the Kd (D(3) dopamine receptor [9])?
The Kd was 23 nM.

And the Activity [10]?
Its Activity is “Dose-dependent effect”.

What about the Activity [11] of the same molecule?
Its Activity is “inactive”.

And the Activity [12]?
Its Activity is “inactive”.

And the Kd [13]?
Its Kd is 1500 nM.

What about the Kd [14] of the same molecule?
The Kd was 9000 nM.

What about the Activity [15] of the same molecule?
Its Activity is “inactive”.

And the Activity [16]?
Its Activity is “inactive”.

What about the Activity [17] of the same molecule?
Its Activity is “inactive”.

What about the Kd (D(3) dopamine receptor [18]) of the same molecule?
The Kd was 93 nM.

And the Kd [19]?
Its Kd is 56 nM.
